Results published in ChEMBL document CHEMBL4007404, “Identification of High-Potency Human TLR8 and Dual TLR7/TLR8 Agonists in Pyrimidine-2,4-diamines” (J Med Chem, 2017).
Activity calls are given as the source filed them. The rule behind the calls is not given here.

What was measured:
[1] = target: Toll-like receptor 3 (Homo sapiens) (UniProt O15455); assay: Activity at human TLR3 expressed in HEK293 cells co-expressing secreted alkaline phosphatase assessed as induction of NF-kappaB/AP-1 promoter activity by measuring increase in secreted alkaline phosphatase level by spectrophotometric method; format: cell-based
Method in brief: (§1)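 HEK293 cells stably co-transfected with the relevant human TLR (2, 3, 4, 5, 7, 8 or 9) plus an NF-κB/AP-1-driven secreted alkaline phosphatase reporter, kept in selection medium. Cells at ~10⁵ cells/ml were exposed to graded concentrations of stimuli in 384-well format, liquid-handler assisted. Supernatant sAP was read at 620 nm with an alkaline phosphatase-specific chromogen.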

[2] = target: Toll-like receptor 5 (Homo sapiens) (UniProt O60602); assay: Activity at human TLR5 expressed in HEK293 cells co-expressing secreted alkaline phosphatase assessed as induction of NF-kappaB/AP-1 promoter activity by measuring increase in secreted alkaline phosphatase level by spectrophotometric method; format: cell-based; method in brief: as §1
[3] = target: T1, Toll-like receptor 7 (Homo sapiens) (UniProt Q9NYK1); assay: Agonist activity at human TLR7 expressed in HEK293 cells co-expressing secreted alkaline phosphatase assessed as induction of NF-kappaB/AP-1 promoter activity by measuring increase in secreted alkaline phosphatase level at 100 uM by spectrophotometric method; format: cell-based
T1 sequence (whole entry): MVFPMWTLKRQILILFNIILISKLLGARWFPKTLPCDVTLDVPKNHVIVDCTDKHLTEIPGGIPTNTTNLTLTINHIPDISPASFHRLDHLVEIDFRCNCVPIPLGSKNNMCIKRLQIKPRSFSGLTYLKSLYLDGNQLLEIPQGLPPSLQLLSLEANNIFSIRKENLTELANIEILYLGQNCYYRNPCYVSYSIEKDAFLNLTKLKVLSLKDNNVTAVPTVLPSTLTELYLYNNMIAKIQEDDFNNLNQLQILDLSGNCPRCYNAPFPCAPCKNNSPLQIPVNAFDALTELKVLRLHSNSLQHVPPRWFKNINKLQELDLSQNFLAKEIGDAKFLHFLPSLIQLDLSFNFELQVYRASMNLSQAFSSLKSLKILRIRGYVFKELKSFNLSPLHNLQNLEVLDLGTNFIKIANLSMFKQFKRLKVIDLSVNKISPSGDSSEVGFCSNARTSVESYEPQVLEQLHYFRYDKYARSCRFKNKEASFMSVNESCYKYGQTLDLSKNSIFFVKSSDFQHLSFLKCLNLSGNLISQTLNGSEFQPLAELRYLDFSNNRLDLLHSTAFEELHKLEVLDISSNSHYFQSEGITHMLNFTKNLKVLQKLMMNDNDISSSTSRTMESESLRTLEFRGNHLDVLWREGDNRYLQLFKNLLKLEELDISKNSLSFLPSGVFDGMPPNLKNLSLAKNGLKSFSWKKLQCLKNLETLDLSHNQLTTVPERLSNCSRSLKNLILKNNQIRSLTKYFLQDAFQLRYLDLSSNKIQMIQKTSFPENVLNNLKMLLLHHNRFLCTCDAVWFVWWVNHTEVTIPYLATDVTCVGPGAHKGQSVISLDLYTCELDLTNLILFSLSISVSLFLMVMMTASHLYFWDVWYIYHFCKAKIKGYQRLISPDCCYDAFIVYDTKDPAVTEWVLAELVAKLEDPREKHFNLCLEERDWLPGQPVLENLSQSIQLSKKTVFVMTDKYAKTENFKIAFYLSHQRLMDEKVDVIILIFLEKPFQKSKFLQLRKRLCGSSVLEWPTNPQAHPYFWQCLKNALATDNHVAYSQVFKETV

[4] = target: T2, Toll-like receptor 9 (Homo sapiens) (UniProt Q9NR96); assay: Activity at human TLR9 expressed in HEK293 cells co-expressing secreted alkaline phosphatase assessed as induction of NF-kappaB/AP-1 promoter activity by measuring increase in secreted alkaline phosphatase level by spectrophotometric method; format: cell-based; method in brief: as §1
T2 sequence (whole entry): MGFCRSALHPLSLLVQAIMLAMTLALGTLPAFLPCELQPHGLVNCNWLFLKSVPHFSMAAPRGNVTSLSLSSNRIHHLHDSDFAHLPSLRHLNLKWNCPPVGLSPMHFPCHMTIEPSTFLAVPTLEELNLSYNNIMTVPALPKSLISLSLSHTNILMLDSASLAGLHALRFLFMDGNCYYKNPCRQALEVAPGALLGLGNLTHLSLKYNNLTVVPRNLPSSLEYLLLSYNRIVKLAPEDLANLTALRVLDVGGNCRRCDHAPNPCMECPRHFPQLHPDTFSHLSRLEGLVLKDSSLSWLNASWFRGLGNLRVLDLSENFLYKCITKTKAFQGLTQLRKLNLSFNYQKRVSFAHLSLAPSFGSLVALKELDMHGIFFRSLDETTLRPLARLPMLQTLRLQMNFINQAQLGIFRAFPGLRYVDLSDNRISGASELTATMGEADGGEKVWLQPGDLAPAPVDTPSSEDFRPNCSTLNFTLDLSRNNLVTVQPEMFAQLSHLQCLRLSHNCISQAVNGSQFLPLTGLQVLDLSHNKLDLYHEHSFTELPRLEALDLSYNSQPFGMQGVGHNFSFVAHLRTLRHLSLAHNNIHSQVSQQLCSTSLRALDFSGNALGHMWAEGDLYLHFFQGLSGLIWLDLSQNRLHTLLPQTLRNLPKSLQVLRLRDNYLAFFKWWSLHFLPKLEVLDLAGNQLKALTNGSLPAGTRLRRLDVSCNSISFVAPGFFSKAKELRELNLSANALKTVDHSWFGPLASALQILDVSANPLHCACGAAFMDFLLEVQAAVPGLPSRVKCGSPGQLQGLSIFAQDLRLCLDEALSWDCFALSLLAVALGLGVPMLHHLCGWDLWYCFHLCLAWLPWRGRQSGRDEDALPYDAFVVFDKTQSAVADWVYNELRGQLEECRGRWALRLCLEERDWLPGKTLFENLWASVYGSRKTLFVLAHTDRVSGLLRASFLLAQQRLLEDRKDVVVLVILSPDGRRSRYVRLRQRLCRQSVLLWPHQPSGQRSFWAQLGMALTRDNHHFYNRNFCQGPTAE

[5] = target: Toll-like receptor 2 (Homo sapiens) (UniProt O60603); assay: Activity at human TLR2 expressed in HEK293 cells co-expressing secreted alkaline phosphatase assessed as induction of NF-kappaB/AP-1 promoter activity by measuring increase in secreted alkaline phosphatase level by spectrophotometric method; format: cell-based; method in brief: as §1
[6] = target: Toll-like receptor 4 (Homo sapiens) (UniProt O00206); assay: Activity at human TLR4 expressed in HEK293 cells co-expressing secreted alkaline phosphatase assessed as induction of NF-kappaB/AP-1 promoter activity by measuring increase in secreted alkaline phosphatase level by spectrophotometric method; format: cell-based; method in brief: as §1
[7] = target: T3, Toll-like receptor 8 (Homo sapiens) (UniProt Q9NR97); assay: Agonist activity at TLR8 in human CD141 positive conventional dendritic cells assessed as upregulation of CD80 expression after 16 hrs by efluor 780 dye based flow cytometry
T3 sequence (whole entry): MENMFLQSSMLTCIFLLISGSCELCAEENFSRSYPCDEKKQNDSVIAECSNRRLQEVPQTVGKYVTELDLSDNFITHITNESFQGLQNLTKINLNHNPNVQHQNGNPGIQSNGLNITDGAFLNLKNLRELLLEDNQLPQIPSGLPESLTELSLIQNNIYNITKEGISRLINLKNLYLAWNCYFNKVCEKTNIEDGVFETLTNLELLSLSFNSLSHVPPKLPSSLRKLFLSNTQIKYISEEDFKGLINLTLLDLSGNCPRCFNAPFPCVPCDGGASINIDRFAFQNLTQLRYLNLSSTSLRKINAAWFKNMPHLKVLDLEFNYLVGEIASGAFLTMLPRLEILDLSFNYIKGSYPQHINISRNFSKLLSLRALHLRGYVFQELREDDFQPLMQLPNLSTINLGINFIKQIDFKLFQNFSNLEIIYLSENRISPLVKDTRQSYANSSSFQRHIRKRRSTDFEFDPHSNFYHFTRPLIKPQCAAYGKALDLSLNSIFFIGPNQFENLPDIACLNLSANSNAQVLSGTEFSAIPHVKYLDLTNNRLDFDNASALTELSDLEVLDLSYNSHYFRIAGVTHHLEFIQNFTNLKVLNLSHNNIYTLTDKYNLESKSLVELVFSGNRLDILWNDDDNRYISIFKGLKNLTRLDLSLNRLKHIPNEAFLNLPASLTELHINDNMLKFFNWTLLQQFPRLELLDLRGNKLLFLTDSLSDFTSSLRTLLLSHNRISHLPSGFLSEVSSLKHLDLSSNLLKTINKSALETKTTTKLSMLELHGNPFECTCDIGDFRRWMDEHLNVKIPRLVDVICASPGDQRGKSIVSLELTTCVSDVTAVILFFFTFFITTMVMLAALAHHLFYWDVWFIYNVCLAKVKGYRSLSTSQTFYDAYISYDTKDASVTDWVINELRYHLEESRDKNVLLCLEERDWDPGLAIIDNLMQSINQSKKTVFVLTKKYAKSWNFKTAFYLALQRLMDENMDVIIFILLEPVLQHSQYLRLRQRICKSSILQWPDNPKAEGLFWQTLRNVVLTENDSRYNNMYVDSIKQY
Method in brief: (§2)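 Human PBMCs were incubated with serial compound dilutions at 37 °C for 16 h, with DMSO controls. Cells were stained with eFluor780 viability dye, then lineage and DC antibodies plus CD80 PE, and fixed. 250,000 gated events were acquired. pDCs were gated as Live Lin⁻ CD123⁺ CD303⁺ CD304⁺ HLA-DR⁺. cDCs were gated as Lin⁻ CD1c⁺ CD141⁻ CD11c⁺ HLA-DR⁺ or Lin⁻ CD141⁺ CD1c⁻ HLA-DR⁺. Median fluorescence intensity was quantified.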

[8] = target: T1, Toll-like receptor 7 (Homo sapiens); assay: Inhibition of human TLR7 expressed in HEK293 cells co-expressing secreted alkaline phosphatase assessed as NF-kappaB/AP-1 promoter activity by measuring increase in secreted alkaline phosphatase level at higher concentration by spectrophotometric method; format: cell-based
[9] = target: T1, Toll-like receptor 7 (Homo sapiens); assay: Agonist activity at TLR7 in human plasmacytoid dendritic cells assessed as upregulation of CD80 expression after 16 hrs by efluor 780 dye based flow cytometry; method in brief: as §2
[10] = target: T3, Toll-like receptor 8 (Homo sapiens); assay: Agonist activity at TLR8 in human […] conventional dendritic cells assessed as upregulation of CD80 expression after 16 hrs by efluor 780 dye based flow cytometry; method in brief: as §2
[11] = target: T3, Toll-like receptor 8 (Homo sapiens); assay: Agonist activity at human TLR8 expressed in HEK293 cells co-expressing secreted alkaline phosphatase assessed as induction of NF-kappaB/AP-1 promoter activity by measuring increase in secreted alkaline phosphatase level by spectrophotometric method; format: cell-based; method in brief: as §1
[12] = target: T1, Toll-like receptor 7 (Homo sapiens); assay: Agonist activity at human TLR7 expressed in HEK293 cells co-expressing secreted alkaline phosphatase assessed as induction of NF-kappaB/AP-1 promoter activity by measuring increase in secreted alkaline phosphatase level by spectrophotometric method; format: cell-based; method in brief: as §1
HEK293 = assay: Cytotoxicity against HEK293 cells expressing human TLR7 or TLR8 at 10^-4M; format: cell-based; details: hek293, 100 µM
[13] = target: T3, Toll-like receptor 8 (Homo sapiens); assay: Inhibition of human TLR8 expressed in HEK293 cells co-expressing secreted alkaline phosphatase assessed as NF-kappaB/AP-1 promoter activity by measuring increase in secreted alkaline phosphatase level at higher concentration by spectrophotometric method; format: cell-based

Sequence of Toll-like receptor 5 (Homo sapiens) (O60602 whole entry): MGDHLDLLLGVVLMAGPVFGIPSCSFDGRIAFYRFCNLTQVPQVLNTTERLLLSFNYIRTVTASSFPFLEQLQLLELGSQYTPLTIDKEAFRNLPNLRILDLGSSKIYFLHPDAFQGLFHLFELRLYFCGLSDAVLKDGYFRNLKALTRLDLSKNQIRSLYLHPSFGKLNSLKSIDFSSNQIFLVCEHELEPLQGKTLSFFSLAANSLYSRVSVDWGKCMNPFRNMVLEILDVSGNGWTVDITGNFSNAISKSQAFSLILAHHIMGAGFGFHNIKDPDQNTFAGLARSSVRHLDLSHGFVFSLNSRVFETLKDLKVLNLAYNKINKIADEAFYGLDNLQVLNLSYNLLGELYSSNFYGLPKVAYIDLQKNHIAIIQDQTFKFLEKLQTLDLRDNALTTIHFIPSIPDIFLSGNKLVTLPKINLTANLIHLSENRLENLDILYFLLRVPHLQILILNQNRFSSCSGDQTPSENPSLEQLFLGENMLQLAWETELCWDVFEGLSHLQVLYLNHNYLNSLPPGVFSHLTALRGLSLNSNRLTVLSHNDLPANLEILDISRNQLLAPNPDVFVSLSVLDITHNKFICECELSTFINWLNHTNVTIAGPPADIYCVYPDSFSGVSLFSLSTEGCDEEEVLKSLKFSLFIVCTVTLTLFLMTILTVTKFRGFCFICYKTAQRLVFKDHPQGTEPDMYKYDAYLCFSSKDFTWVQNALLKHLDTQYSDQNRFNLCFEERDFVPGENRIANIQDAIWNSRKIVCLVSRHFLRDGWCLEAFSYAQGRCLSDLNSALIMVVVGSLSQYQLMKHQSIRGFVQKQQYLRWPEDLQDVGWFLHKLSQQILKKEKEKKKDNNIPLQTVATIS
Sequence of Toll-like receptor 3 (Homo sapiens) (O15455 whole entry): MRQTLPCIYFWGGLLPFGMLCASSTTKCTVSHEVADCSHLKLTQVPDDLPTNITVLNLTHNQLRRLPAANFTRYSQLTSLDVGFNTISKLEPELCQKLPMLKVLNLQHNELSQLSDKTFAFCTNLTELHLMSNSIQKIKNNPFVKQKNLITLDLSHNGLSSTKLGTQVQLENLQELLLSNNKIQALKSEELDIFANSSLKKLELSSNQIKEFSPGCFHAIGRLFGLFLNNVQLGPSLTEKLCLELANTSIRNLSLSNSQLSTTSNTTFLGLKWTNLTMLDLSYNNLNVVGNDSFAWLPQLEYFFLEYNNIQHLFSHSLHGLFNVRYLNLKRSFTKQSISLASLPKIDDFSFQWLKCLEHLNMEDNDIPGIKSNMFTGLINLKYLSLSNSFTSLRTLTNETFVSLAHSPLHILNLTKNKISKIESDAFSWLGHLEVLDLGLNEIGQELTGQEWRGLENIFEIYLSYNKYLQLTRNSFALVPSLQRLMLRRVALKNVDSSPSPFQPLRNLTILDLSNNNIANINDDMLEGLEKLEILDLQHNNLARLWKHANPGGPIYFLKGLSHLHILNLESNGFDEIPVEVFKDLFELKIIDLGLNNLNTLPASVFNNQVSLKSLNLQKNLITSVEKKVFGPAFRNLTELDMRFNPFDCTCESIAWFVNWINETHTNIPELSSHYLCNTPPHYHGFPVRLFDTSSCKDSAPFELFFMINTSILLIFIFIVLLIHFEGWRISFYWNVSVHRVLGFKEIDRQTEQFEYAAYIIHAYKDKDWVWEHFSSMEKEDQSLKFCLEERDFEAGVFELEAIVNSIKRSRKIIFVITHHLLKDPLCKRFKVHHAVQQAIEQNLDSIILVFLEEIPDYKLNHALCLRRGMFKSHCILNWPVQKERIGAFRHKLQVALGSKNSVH
Sequence of Toll-like receptor 2 (Homo sapiens) (O60603 whole entry): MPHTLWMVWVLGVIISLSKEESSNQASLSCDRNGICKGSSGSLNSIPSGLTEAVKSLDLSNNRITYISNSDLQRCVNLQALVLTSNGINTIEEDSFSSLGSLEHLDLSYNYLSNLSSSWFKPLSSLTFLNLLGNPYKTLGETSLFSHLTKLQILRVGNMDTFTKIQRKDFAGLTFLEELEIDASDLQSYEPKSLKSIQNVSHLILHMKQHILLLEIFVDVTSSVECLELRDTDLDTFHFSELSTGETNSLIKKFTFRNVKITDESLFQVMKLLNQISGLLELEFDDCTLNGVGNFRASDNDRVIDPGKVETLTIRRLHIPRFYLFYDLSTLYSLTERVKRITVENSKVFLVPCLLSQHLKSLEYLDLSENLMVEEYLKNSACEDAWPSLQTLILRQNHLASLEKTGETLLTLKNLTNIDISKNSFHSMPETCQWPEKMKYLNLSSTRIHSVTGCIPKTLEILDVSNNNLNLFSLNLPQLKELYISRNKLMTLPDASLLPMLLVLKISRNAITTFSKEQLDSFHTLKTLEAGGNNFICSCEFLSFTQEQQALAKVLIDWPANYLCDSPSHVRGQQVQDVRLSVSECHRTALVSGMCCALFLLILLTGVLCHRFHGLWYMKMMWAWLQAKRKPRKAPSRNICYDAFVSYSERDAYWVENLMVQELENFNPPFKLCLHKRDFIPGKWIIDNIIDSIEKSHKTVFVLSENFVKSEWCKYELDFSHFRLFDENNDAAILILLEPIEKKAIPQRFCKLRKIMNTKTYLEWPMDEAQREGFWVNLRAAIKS
Sequence of Toll-like receptor 4 (Homo sapiens) (O00206 whole entry): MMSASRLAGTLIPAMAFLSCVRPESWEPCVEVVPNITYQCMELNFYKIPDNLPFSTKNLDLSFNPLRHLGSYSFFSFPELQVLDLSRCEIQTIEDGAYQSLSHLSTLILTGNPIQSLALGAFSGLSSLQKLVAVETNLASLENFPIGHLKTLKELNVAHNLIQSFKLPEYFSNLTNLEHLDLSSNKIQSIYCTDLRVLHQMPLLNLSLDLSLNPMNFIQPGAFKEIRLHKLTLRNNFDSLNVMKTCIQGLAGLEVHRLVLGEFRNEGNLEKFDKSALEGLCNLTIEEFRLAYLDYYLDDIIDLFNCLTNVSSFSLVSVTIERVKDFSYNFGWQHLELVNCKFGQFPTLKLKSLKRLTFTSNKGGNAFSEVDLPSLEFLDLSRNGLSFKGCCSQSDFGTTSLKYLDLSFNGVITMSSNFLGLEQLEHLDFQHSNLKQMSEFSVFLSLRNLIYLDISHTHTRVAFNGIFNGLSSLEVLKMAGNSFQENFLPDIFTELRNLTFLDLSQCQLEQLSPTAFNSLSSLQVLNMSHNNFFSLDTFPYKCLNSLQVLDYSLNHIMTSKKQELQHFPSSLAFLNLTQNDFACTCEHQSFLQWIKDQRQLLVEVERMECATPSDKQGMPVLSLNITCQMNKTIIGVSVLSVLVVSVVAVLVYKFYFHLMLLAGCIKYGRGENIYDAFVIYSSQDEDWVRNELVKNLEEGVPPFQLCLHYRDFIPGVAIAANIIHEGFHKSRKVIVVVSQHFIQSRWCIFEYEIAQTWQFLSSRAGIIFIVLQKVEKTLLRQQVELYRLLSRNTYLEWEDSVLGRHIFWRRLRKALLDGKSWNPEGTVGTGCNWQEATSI

| Activity [1] | Activity [2] | Activity [3] | Activity [4] | Activity [5] | Activity [6] | Activity [7] | inhibition [8] | Activity [9] | Activity [10] | Activity [11] | Activity [12] | inhibition [13] | Compound | Activity (HEK293) |
| --- | --- | --- | --- | --- | --- | --- | --- | --- | --- | --- | --- | --- | --- | --- |
| inactive | inactive | inactive | inactive | inactive | inactive | – | – | – | – | – | – | – | CCCCNc1nc(N)nc(C)c1Cc1ccccc1 | – |
| – | – | – | – | – | – | Active | Active | Active | Active | Active | Active | Active | CCCCc1nc2c(N)nc3ccccc3c2n1Cc1ccc(CN)cc1 | Non-Toxic |
